The list is not random: actives were taken first. Their share in the collection is about 2.6%.
Platelet DG rel: platelet dense granule release activity | AID 1663 | human platelet-rich plasma, SFLLRN dense granule ATP release, luminescence | 0.22% of 300,000 active | inhibition, %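 (compounds screened at 7.5 µM in platelet-rich plasma)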;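 active means mean replicate score, as percent of positive control, at or above 50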
SENP8 block-1: SENP8 (human) protease inhibition. Q96LD8. recombinant SENP8, Nedd8 substrate fluorescence. inhibition, % at 20 µM. 0.64% of 360,000 active; in the data active means inhibition mostly above about 40%, no sharp cut-off; inactive means mostly below about 27%
Target sequence (Q96LD8 whole entry, looked up): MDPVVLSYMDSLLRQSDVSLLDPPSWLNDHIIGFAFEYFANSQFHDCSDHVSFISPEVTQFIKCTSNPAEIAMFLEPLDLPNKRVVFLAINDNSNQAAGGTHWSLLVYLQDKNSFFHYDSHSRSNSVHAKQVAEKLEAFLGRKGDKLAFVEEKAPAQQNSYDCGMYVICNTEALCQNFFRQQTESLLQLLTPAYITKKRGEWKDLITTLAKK
SENP1 inh: blocks the human SENP1 SUMO protease catalytic domain | AID 624204 | 0.21% of 360,000 active | Q9P0U3 | recombinant SENP1 catalytic domain, CyPet-SUMO1-YPet FRET cleavage | inhibition, % at 10 µM;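 active means inhibition at least 30% at 10 µM, raw YFP signal under a set limit, fluorescence ratio 0.5 to 1.5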;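 further: 0% = enzyme with DMSO and 100% = no enzyme wells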
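Controls: no-enzyme wells low, DMSO-plus-enzyme wells high control. Test system: human recombinant His6-tagged SENP1 catalytic domain enzyme. Reagent: SFCypet-SUMO1-SFYpet FRET protein substrate, 25 nM final. Doses: one dose per compound, 10 µM, 0.5% DMSO. Detection: FRET, CFP and YFP emission. Timing: 50 min reaction at room temperature.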
SENP7 block: SENP7 protease inhibition. Q9BQF6. recombinant SENP7, Z-RLRGG-aminoluciferin luminescence, 40 min. inhibition, % at 5 µM. 1.5% of 330,000 active. AID 434973;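 active means inhibition above about 50% at the single test dose, limit read from the data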;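 further: plate controls were DMSO with enzyme for no effect and no enzyme buffer wells for full effect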
Target sequence (Q9BQF6 706-1050 limits assumed): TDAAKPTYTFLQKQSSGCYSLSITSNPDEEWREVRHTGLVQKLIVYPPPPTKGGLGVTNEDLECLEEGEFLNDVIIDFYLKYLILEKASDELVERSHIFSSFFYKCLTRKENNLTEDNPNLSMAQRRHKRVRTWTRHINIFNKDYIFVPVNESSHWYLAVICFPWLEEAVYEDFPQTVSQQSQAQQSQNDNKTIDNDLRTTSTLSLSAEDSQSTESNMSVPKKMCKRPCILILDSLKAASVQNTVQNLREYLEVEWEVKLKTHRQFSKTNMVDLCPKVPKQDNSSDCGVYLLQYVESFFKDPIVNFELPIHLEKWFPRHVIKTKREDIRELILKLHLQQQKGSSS
SENP8 block-2: blocks the human protease SENP8 | inhibition, % at 10 µM | purified SENP8, Z-RLRGG-aminoluciferin cleavage, luminescence | AID 2540 | 1.2% of 330,000 active; in the data active means inhibition above about 50%
SENP6 block: inhibitors of human SENP6 protease. Q9GZR1. Recombinant SENP6 catalytic domain, aminoluciferin luminescence. inhibition, % at 10 µM. 1.8% of 330,000 active. AID 2599;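 active means inhibition above about 50% at the single tested dose, limit read from the data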;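 further: plate controls were DMSO wells with enzyme for no effect and DMSO wells lacking enzyme for full effect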
SENP8 conf: human SENP8 inhibition, confirmed. 40% of 6,200 active. shares compounds with SENP7 block. Recombinant SENP8, Z-RLRGG-aminoluciferin luminescence, 60 min. inhibition, % at 12.5 µM;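 active means mean inhibition across replicates above about 50%, limit read from the data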
SENP6 conf: human SENP6 inhibition, confirmed; shares compounds with SENP7 block; recombinant SENP6, Z-RLRGG-aminoluciferin luminescence; inhibition, % at 12.5 µM; 58% of 6,200 active
SENP7 conf: confirmation of human SENP7 protease inhibitors. shares compounds with SENP7 block. recombinant SENP7, Z-RLRGG-aminoluciferin luminescence, 40 min. inhibition, % at 12.5 µM. 69% of 6,200 active
Casp3 select: inhibits human caspase-3 in SENP selectivity test | shares compounds with SENP7 block | purified caspase-3, Z-DEVD-aminoluciferin luminescence, 60 min | inhibition, % at 12.5 µM | 60% of 6,200 active;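 active means mean inhibition above about 50%, limit read from the data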;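 further: plate controls were enzyme with DMSO for no effect and wells without caspase-3 for full effect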
SENP luc ctr: interferes with luciferase luminescence in SENP counter-screen; AID 488919; inhibition, % at 12.5 µM; Pre-incubated SENP8/Z-RLRGG-aminoluciferin, luciferase luminescence interference; shares compounds with SENP7 block; 39% of 6,200 active;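 active means mean inhibition above about 50% when retested at one dose, limit read from the data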;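 further: plate controls were DMSO wells with completed reaction for no effect and substrate without enzyme for full effect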
The depositor's hits bear a star; i = inactive; . = not tested or not shown.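 How the source made its calls, unless noted: active means mean inhibition above about 50% in the one-dose retest (limit read from the data); inactive means the rest.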

SMILES | Platelet DG rel | SENP8 block-1 | SENP1 inh | SENP7 block | SENP8 block-2 | SENP6 block | SENP8 conf | SENP6 conf | SENP7 conf | Casp3 select | SENP luc ctr
O=c1[nH]c(/C=C/c2ccccc2F)nc2ccccc12 | 7 | i | 0 | 96* | 83* | 92* | 76* | 79* | 89* | 91* | 22
CCN1CCc2nc3sc(C(=O)N4CCc5ccccc5C4)c(N)c3cc2C1 | -3 | -193 | -23 | 3 | 2 | 6 | . | . | . | . | .
CCC(N=c1cc(-c2ccc(OC)c(OC)c2)oc2ccc(C)cc12)C(=O)O (centres undefined) | 2 | -409 | -45 | -2 | -4 | 7 | . | . | . | . | .
COc1ccc(C=C2CCc3ccccc3C2=O)cc1 | . | -13 | -12 | . | . | . | . | . | . | . | .
Cc1ccc(/C=N/NC(=O)CNC(=O)c2cccs2)o1 | -2 | 4 | 4 | 5 | -2 | 7 | . | . | . | . | .
Oc1ccc(/C=N/Nc2nccnc2Cl)cc1 | 98* | -61 | 2 | 99* | 98* | 97* | 98* | 99* | 102* | 98* | 98*
CC(=O)Nc1ccc(-c2csc(NC(=O)C3=COCCO3)n2)cc1 | 10 | -39 | 2 | -3 | -11 | -1 | . | . | . | . | .
CN1C(=S)N(c2cccnc2)C(=O)/C1=C\c1ccc(C(C)(C)C)cc1 | 8 | 1 | -3 | -9 | -4 | -5 | . | . | . | . | .
O=C(Nc1nc2ccccc2[nH]1)c1cccs1 | 8 | -19 | 0 | 69* | 45 | 17 | 43 | 73* | 89* | 88* | 10
Clc1ccc(-c2cn3cc(Br)ccc3n2)cc1Cl | 0 | -13 | 1 | 28 | 59* | 63* | -11 | 23 | -11 | 28 | -16
CCOc1ccc(-c2cc(N3C(=O)Nc4ccccc4N3O)on2)cc1 | -2 | 3 | 0 | 39 | 18 | 54* | 44 | 42 | 79* | 77* | 67*
Cc1cc(C)nc(NC(=O)c2ccc3c(c2)OCO3)c1 | 17 | . | . | 80* | 59* | 71* | 75* | 74* | 90* | 88* | 76*
NC(=O)c1c(NC(=O)c2ccncc2)sc2c1CCCC2 | -5 | 1 | 0 | -6 | -8 | -8 | . | . | . | . | .
O=C(NC1C(=O)NNC1c1ccccc1)c1ccc(F)cc1 (centres undefined) | 0 | 38 | 2 | 6 | 3 | -9 | . | . | . | . | .
CC1CCN(C2=C(NS(=O)(=O)c3ccc(Cl)cc3)C(=O)c3ccccc3C2=O)CC1 | 12 | 33 | 1 | 14 | 5 | 63* | 4 | 6 | 6 | 10 | 0
CC1=CCC2C(=O)N(c3ccc4ccccc4n3)C(=O)C2C1 (centres undefined) | 1 | -10 | -2 | 6 | -5 | 7 | . | . | . | . | .
Cc1ccccc1C(=O)Nc1ccc2c(c1)OCCO2 | 17 | 17 | 2 | 69* | 55* | 63* | 53* | 52* | 84* | 85* | 67*
Cn1ncc(Cl)c1C(=O)N1CCN(C(=O)c2ccco2)CC1 | 4 | 15 | 2 | . | . | . | . | . | . | . | .
C=CCN(CC=C)C(=S)Nc1ccc2nsnc2c1 | -3 | -211 | -24 | 26 | 46 | 75* | 4 | 15 | 10 | 11 | 10
c1ccc(CN2CCC3CC2c2cc(N4CCOCC4)ccc23)cc1 (centres undefined) | . | 6 | 1 | . | . | . | . | . | . | . | .
O=C1c2ccccc2C(=O)C1c1ccc(Cl)cc1 | 0 | 11 | 2 | 0 | 77* | 82* | 89* | 92* | 99* | 89* | 88*
O=C(NCc1ccccn1)C1CCN(C2CCN(Cc3cccc(F)c3)CC2)CC1 | . | 13 | -20 | . | . | . | . | . | . | . | .
Oc1ccccc1-c1cc(-c2ccccc2Cl)[nH]n1 | 24 | 6 | 3 | 95* | 95* | 94* | 98* | 99* | 102* | 85* | 95*
Cc1cc(-c2ccccc2)nc(N/N=C/c2ccc(O)cc2O)n1 | 15 | 4 | 3 | -24 | -18 | -18 | . | . | . | . | .
C=CCc1cccc(/C=N/NC(=O)CNc2ccccc2OC)c1O | 13 | 2 | 1 | 5 | 1 | -6 | . | . | . | . | .
SMILES | Platelet DG rel | SENP8 block-1 | SENP1 inh | SENP7 block | SENP8 block-2 | SENP6 block | SENP8 conf | SENP6 conf | SENP7 conf | Casp3 select | SENP luc ctr
O=C(Nc1ccnn1C1CCN(Cc2ccc(CO)o2)CC1)c1ccc2c(c1)OCO2 | 0 | 0 | 1 | -5 | 6 | 15 | . | . | . | . | .
CCOC(=O)c1nnsc1NC(=O)Nc1ccc(OC)cc1 | 2 | 5 | 1 | 51* | -8 | -17 | 13 | 10 | 10 | 12 | -4
COc1ccc2oc(=O)c(C(=O)Nc3ccccc3O)cc2c1 | 12 | 32 | 3 | 95* | 75* | 77* | 61* | 78* | 94* | 74* | 21
O=C(Nc1ccccc1)Nc1ccc2ncoc2c1 | -4 | -10 | 2 | 62* | 25 | 0 | 58* | 53* | 82* | 67* | 58*
O=c1c2ccccc2sn1-c1ccc(Cl)cc1 | . | 9 | 0 | . | . | . | . | . | . | . | .
O=C(Nc1ccc2c(c1)oc1ccccc12)c1ccc(Br)o1 | 30 | -25 | 0 | 77* | 21 | 48 | 6 | 16 | 28 | 11 | 5
O=C(O)c1cccc(-c2noc(-c3cccc(Cl)c3)n2)c1 | . | 10 | 1 | 101* | 98* | 99* | 99* | 100* | 103* | 98* | 96*
CCOC(=O)c1ccc2nc(NC(=O)c3ccco3)sc2c1 | 29 | i | -149 | 90* | 85* | 93* | 6 | 46 | 78* | 51* | 12
Oc1ccc(Br)c(CN2CCN(c3ncc(Cc4ccccc4)cn3)CC2)c1 | . | 26 | -1 | . | . | . | . | . | . | . | .
Cc1ccc(/C=N/N2CCN(c3ccccn3)CC2)cc1 | 1 | 11 | 4 | -2 | -16 | 1 | . | . | . | . | .
COCCn1c(C)cc(C(=O)CSc2nnc(C)s2)c1C | 3 | 19 | 2 | 50* | 10 | 46 | 41 | 38 | 80* | 81* | 56*
O=c1cc(-c2ccccc2)oc2ccc3ccccc3c12 | . | 7 | 2 | . | . | . | . | . | . | . | .
CSc1ccc(/C=N/NC(=O)c2cccs2)cc1 | 23 | -385 | 1 | 88* | 74* | 83* | 26 | 66* | 98* | 86* | 85*
COCCCNC(=O)c1cccn2c(=O)c3cc4ccccc4cc3nc12 | -1 | -94 | 25 | 30 | 85* | 82* | -19 | -10 | -6 | -9 | -5

Assay outcomes: PubChem, several laboratories
